Reference: ChEMBL document CHEMBL1145966, “Orally active analogues of the dopaminergic prodrug 6-(N,N-di-n-propylamino)-3,4,5,6,7,8-hexahydro-2H-naphthalen-1-one: synthesis and pharmacological activity” (J Med Chem, 2003)

Tests used:
D(1A) dopamine receptor = D(1A) dopamine receptor (Bos taurus, UniProt Q95136); test: Binding affinity of compound for Dopamine receptor D1 using [3H]-SCH- 23390
Method in brief: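 Rat striatal membranes; inhibition of 0.20 nM [3H]SCH23390 binding at D1 sites, following Hyttel et al. Ki in nM, n = 3, SEM < 10%.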

D(2) dopamine receptor = D(2) dopamine receptor (Bos taurus, UniProt P20288); test: Binding affinity of compound for Dopamine receptor D2 using [3H]N-0437
Rattus norvegicus [1] = test: Total full contralateral turn in rat was observed at a dose of 0.3 mg kg-1 administered perorally; type: functional; details: route oral
Rattus norvegicus [2] = test: Total full contralateral turn in rat was observed at a dose of 1.0 mg kg-1 administered perorally; type: functional; details: route oral
Rattus norvegicus [3] = test: Total full contralateral turn in rat was observed at a dose of 0.1 mg kg-1 administered perorally; type: functional; details: route oral

Sequence of D(1A) dopamine receptor (Q95136 whole entry): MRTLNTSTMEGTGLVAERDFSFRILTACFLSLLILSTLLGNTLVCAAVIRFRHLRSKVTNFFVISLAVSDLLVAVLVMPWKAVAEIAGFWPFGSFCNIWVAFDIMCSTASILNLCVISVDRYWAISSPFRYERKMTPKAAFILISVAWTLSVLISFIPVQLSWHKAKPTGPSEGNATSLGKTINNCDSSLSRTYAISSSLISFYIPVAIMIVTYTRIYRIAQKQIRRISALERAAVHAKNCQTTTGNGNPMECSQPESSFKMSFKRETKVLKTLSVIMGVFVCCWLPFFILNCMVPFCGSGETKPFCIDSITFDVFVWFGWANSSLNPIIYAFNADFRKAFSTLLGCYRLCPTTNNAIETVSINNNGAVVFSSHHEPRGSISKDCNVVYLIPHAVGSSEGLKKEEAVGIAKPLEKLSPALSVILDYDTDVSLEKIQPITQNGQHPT
Sequence of D(2) dopamine receptor (P20288 whole entry): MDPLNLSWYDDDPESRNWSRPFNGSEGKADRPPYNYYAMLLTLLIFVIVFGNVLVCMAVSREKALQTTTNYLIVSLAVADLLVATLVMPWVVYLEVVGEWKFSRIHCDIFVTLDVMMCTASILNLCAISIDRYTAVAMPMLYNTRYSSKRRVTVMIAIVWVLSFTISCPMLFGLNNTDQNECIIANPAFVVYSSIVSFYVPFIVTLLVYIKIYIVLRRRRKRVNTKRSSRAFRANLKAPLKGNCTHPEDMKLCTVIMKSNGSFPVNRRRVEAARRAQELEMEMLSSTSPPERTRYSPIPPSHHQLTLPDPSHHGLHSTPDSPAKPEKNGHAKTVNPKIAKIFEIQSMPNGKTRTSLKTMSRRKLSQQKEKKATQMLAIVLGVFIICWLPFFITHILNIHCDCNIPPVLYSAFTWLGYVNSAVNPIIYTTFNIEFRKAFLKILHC

Compound	Ki (D(1A) dopamine receptor) [nM]	Ki (D(2) dopamine receptor) [nM]	Total turns (Rattus norvegicus [1])	Total turns (Rattus norvegicus [2])	Total turns (Rattus norvegicus [3])
CCCN(CCC)[C@@H]1Cc2cccc(O)c2C[C@H]1C	1.1	3	–	–	–
CCCN(CCC)C1CCC2=C(C1)CC(C)(C)CC2=O (racemic)	–	–	23	204	–
CCCN(CC)C1CCC2=C(CCCC2=O)C1 (racemic)	–	–	8901	–	4840
CCCN(CCc1cccs1)[C@H]1CCc2c(ccc(O)c2O)C1 (racemic)	110	6	–	–	–
CCCN(CCc1cccs1)C1CCC2=C(CCCC2=O)C1 (racemic)	–	–	–	503	262
C#CCN(C)C1CCC2=C(CCCC2=O)C1 (racemic)	–	–	513	–	713
CCCN(C)C1CCC2=C(CCCC2=O)C1 (racemic)	–	–	5740	–	2928
CCCN(CCCF)C1CCC2=C(CCCC2=O)C1 (racemic)	–	–	5194	7540	–
CCCN(CCC)[C@H]1CCC2=C(CCCC2=O)C1 (racemic)	–	–	5354	8787	2312
CCCN(CCc1cccs1)[C@H]1CCc2c(O)cccc2C1 (racemic) [ROTIGOTINE]	500	15	–	–	–
